Source: PubChem (Sanford-Burnham Center for Chemical Genomics)
PMI activator: increases human mannose-6-phosphate isomerase activity. purified human PMI, coupled resazurin fluorescence, 20 min; stronger effect = higher value; 1 = vehicle control, 0 substrate-free wells. AID 1214. activation factor at 20 µM. P34949. actives 0.005% (n = 190,000);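 active = activation factor of 2 or more at 20 µM, relative to plate controls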
Target sequence (P34949 whole entry, looked up): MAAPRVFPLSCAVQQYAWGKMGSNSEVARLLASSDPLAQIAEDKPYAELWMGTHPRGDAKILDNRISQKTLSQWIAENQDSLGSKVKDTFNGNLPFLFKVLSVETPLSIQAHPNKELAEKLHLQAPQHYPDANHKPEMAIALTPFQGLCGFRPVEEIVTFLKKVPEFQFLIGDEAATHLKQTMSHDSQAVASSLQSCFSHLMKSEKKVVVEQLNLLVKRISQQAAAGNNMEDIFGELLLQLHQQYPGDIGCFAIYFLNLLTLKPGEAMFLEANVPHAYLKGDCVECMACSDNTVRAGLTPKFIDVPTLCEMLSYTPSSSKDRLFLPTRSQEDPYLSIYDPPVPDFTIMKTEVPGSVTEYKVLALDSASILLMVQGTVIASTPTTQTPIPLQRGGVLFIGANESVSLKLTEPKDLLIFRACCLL
G6PDH CS: counter-screen for G6PDH assay hits: L. mesenteroides G6PDH inhibition; Purified L. mesenteroides G6PDH, diaphorase/resazurin coupled fluorescence, 45 min; actives 0.12% (n = 200,000); inhibition, % at 5 µM; in the data active = inhibition above about 50%
Diaphorase act: activates diaphorase or chemically reduces, flagging diaphorase assay artifacts | Diaphorase/resazurin coupled assay, resorufin fluorescence, 16 min; stronger effect = higher value; 1 = vehicle wells, 0 = NADH-free wells | activation factor at 20 µM | actives 0.005% (n = 190,000);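 active = diaphorase activity raised at least twofold by the compound at 20 µM; inactive = activation factor below 2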
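Material: Clostridium kluyveri diaphorase, purified enzyme; Quantity: enzyme 0.07 U/mL final; Medium: HEPES pH 7.4 buffer with MgCl2 and Tween 20; Dosing: single compound dose of 20 µM, 1% DMSO final; Schedule: 16 min reaction at room temperature; Measured by: red resorufin fluorescence at 544/590 nm excitation/emission.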
PMI act satM6P: PMI (human) activation, high substrate. activation factor at 20 µM. actives 0.34% (n = 190,000). AID 1216. coupled PMI enzyme assay, resazurin fluorescence, 20 min; stronger effect = higher value; 1 = untreated enzyme, 0 = substrate-free blank;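 active = activation factor of 2 or more at 20 µM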
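Material: human phosphomannose isomerase with PGI, G6PDH, diaphorase coupling enzymes / Reagent: Man-6-P substrate 1.0 mM / Dosing: single compound dose of 20 µM, 1% DMSO final / Incubation: enzyme reaction with compound 20 min at room temperature / Signal: resorufin fluorescence (Ex 544/Em 590 nm) from resazurin via diaphorase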
Diaph inh CS: counter-screen for diaphorase-based assays: diaphorase inhibitors and chemical oxidizers; actives 0.69% (n = 190,000); diaphorase resazurin-to-resorufin fluorescence, NADH, 16 min; bacterial (C. kluyveri) enzyme, not human; inhibition, % at 20 µM;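 active = primary screen inhibition at 20 µM above a set limit, cut at about 50% in these data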;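 note: plate controls were DMSO with full reaction for no effect and wells lacking NADH for full effect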
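material = Clostridium kluyveri diaphorase enzyme | amount = 0.14 U/mL diaphorase, enzyme working solution | schedule = incubation 16 min, room temperature | detection = fluorescence of resorufin formed from resazurin, Ex 544/Em 590 nm | benchmarks = positive control minus NADH, DMSO neutral control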
Numbers without * were called inactive. Sampled rows, rich in hits. Any-hit rate of the full collection: about 1.1%.

`CCn1c(C)nc2cc(C(=O)NNC(=O)Nc3ccc(Cl)cc3)ccc21` gave PMI activator 1.9, G6PDH CS 4.7, Diaphorase act 0.9, PMI act satM6P 2.8* and Diaph inh CS 7.7.
For COc1cc(/C=C2\SC(=Nc3ccccc3)N(CCc3c[nH]c4ccccc34)C2=O)ccc1OC(C)C(=O)O (centres undefined) the results were PMI activator 0.9, G6PDH CS 1.2, Diaphorase act 0.8, PMI act satM6P 0.9 and Diaph inh CS 18.3.
Cc1ccc2cc(C#N)c(NCCNC(=O)C3CCC3)nc2c1C was read as PMI activator 1, G6PDH CS -3.9, Diaphorase act 0.9, PMI act satM6P 0.9 and Diaph inh CS 10.2.
For COc1ccccc1CNC(=O)CCS(=O)(=O)c1cccc2nonc12 the results were PMI activator 1, G6PDH CS 6.1, Diaphorase act 0.9, PMI act satM6P 1 and Diaph inh CS 6.2.
Screening O=C1NCCCc2c1oc1ccc(O)cc21 returned PMI activator 1.1, G6PDH CS 10.5, Diaphorase act 1.1, PMI act satM6P 1 and Diaph inh CS -14.3.
CN=c1scc(-c2ccco2)n1/N=C/c1ccc(O)c(O)c1 was read as PMI activator 0.5, G6PDH CS 23.9, Diaphorase act 0.5, PMI act satM6P 0.9 and Diaph inh CS 50.8*.
Screening NNC(=O)CN1CCCc2ccccc21 returned PMI activator 1.1, G6PDH CS 0.3, Diaphorase act 1, PMI act satM6P 1 and Diaph inh CS 0.4.
Screening CCn1c2ccccc2c2nnc(SCc3cc(=O)n4ccsc4n3)nc21 returned PMI activator 0.9, G6PDH CS 2.3, Diaphorase act 0.2, PMI act satM6P 0.9 and Diaph inh CS 77.2*.
COCCOC(=O)c1cc(C(=O)c2cc(Cl)ccc2O)coc1=N was read as PMI activator 1, G6PDH CS -0.3, Diaphorase act 0.9, PMI act satM6P 1 and Diaph inh CS 12.5.
Screening COC(=O)c1ccc(N2NC(=O)/C(=C/c3ccc(-c4ccc(Cl)c(C(=O)O)c4)o3)C2=O)cc1 returned PMI activator 1, G6PDH CS -0.1, Diaphorase act 0.3, PMI act satM6P 0.9 and Diaph inh CS 73.5*.
O=C(CSc1nc(-c2ccc(F)cc2)nc2c1Cc1ccccc1O2)Nc1cccc(C(=O)O)c1 was read as PMI activator 1, G6PDH CS -4.6, Diaphorase act 0.4, PMI act satM6P 1 and Diaph inh CS 61.3*.
`CC(C)CN(Cc1c(O)ccc2ccccc12)CC(C)C` gave PMI activator 0.6, G6PDH CS 31.5, Diaphorase act 0.6, PMI act satM6P 0.3 and Diaph inh CS 44.3.
Screening O=C1NCCCC1C(=O)N/N=C/c1cccc(O)c1 (centres undefined) returned PMI activator 1, G6PDH CS 18.9, Diaphorase act 1, PMI act satM6P 1 and Diaph inh CS 3.1.
`O=c1ccnc(Nc2ccc3c(c2)OCCO3)[nH]1` gave PMI activator 1, G6PDH CS 9.8, Diaphorase act 0.9, PMI act satM6P 0.9 and Diaph inh CS 5.7.
For c1ccc(Nc2ccccn2)cc1 the results were PMI activator 1, G6PDH CS 1.4, Diaphorase act 1, PMI act satM6P 1 and Diaph inh CS -2.4.
`Cc1ccc(-n2c(=S)[nH]c3sc4c(c3c2=O)CCc2ccccc2-4)cc1` gave PMI activator 0.9, G6PDH CS 8.1, Diaphorase act 0.7, PMI act satM6P 0.8 and Diaph inh CS 26.4.
Cc1ccc(C2CC(c3ccccc3)=NN2C(=S)Nc2ccccc2)o1 (centres undefined) was read as PMI activator 0.5, G6PDH CS 14.4, Diaphorase act 0.2, PMI act satM6P 0.8 and Diaph inh CS 76.3*.
Screening O=C(C1CCCO1)N1CCN(Cc2c(O)ccc3ccccc23)CC1 (centres undefined) returned PMI activator 0.6, G6PDH CS 22.4, Diaphorase act 0.4, PMI act satM6P 0.7 and Diaph inh CS 56.3*.
